Results on 41 molecules are retold here after ChEMBL document CHEMBL1629474, “Massive screening yields novel and selective Trypanosoma cruzi triosephosphate isomerase dimer-interface-irreversible inhibitors with anti-trypanosomal activity” (Eur J Med Chem, 2010).

Assay [1] concerns the target Triosephosphate isomerase, glycosomal (Trypanosoma cruzi) (UniProt P52270). The assay is described as follows: Inhibition of Trypanosoma cruzi triosephosphate isomerase at 400 uM after 2 hrs. In outline:
(§1)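 Recombinant E. coli-expressed enzyme, dialyzed into 100 mM triethanolamine/10 mM EDTA pH 7.4, was incubated with compound (DMSO stock) in 100 mM triethanolamine, 10 mM EDTA, pH 7.4, 10% DMSO at 36 °C for 2 h. An aliquot was then assayed for activity (glyceraldehyde 3-phosphate to dihydroxyacetone phosphate, α-glycerol phosphate dehydrogenase-coupled) with 5 ng enzyme. Irreversible inhibition was scored as loss of activity; means of two experiments.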

Assay [2] is described as follows: Selectivity for Trypanosoma cruzi triosephosphate isomerase over human triosephosphate isomerase.
Assay [3] has as its system Trypanosoma cruzi. The assay is described as follows: Antiparasitic activity against Trypanosoma cruzi T2 epimastigotes assessed as growth inhibition at 25 uM after 5 days. The assay is classed as functional. The settings on record: for inhibition of growth at 25 µM: T2, 120 h, read-out: GI. In outline:
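Late-log epimastigotes were grown axenically at 28 °C in BHI-tryptose with 5% fetal calf serum and seeded at 2×10^6/mL in medium containing compound (DMSO stock; final DMSO ≤1%, 1% DMSO control). Growth was read as A590 at day 0 and day 5. Inhibition = {1 − [(Ap − A0p)/(Ac − A0c)]} × 100. Means of two experiments.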

In assay [4] the target is Triosephosphate isomerase, glycosomal (Trypanosoma cruzi) (UniProt P52270). Put plainly: Inhibition of Trypanosoma cruzi triosephosphate isomerase at 100 uM after 2 hrs. In outline: as §1
Triosephosphate isomerase, glycosomal (Trypanosoma cruzi), sequence (P52270 whole entry): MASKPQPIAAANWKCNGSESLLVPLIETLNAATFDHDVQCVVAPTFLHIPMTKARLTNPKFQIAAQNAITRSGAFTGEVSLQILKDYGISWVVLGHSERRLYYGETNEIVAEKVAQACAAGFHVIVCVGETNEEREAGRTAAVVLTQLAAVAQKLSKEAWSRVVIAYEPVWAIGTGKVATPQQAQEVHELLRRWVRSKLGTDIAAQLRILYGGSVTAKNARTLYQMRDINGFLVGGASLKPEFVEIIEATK
The test system of assay [5] is Trypanosoma cruzi. Put plainly: Antiparasitic activity against Trypanosoma cruzi T2 epimastigotes assessed as growth inhibition. Particulars: read-out: ID50 (the source's name). The assay is classed as functional. In outline:
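Epimastigotes were cultured at 28 °C in BHI-tryptose plus 5% fetal calf serum and seeded at 2×10^6/mL with increasing compound concentrations (from DMSO stock; final DMSO ≤1%). Growth was followed as A590 against untreated controls. ID50 was the concentration halving absorbance relative to controls. Means of two experiments.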

The structures appear in SMILES notation. Active and inactive are the calls of the source. The rule behind the calls is not given here.

Consider `O=C1C(=Cc2ccc([N+](=O)[O-])cc2)C(=O)N(Cc2ccccc2)S(=O)(=O)N1Cc1ccccc1`, for which the inhibition (usually the change of the read-out against control, counted positive when it falls) was 74% in assay [1] and 28% in assay [4]. The Ratio in assay [2] was > 4. In addition, in assay [3], the result was Active.

With `[O-][n+]1onc2ccc(/C=C/c3ccc4c(c3)OCO4)cc21`, the figures for the inhibition in assay [1] and in assay [4] were 70% and 21%, respectively. The Ratio in assay [2] was > 4. For the same molecule, the result in assay [3] was Active.

Regarding `CCCCNC(=O)N/N=C/c1ccc([N+](=O)[O-])o1`, the inhibition amounted to 0% in assay [1] and 17% in assay [4]. Also, in assay [2], the Ratio is > 4. Besides, the outcome in assay [3] was Active.

As for `O=[N+]([O-])c1ccc(C=Cc2ccc3no[n+]([O-])c3c2)s1`, the inhibition was 71% in assay [1] and 82% in assay [4]. In addition, in assay [2], the Ratio is > 4. Also, the result in assay [3] was Active.

`[O-][n+]1onc(-c2ccccc2)c1CNc1cccc2ccccc12`: the figures for the inhibition in assay [1] and in assay [4] were 72% and 45%, respectively. The Ratio in assay [2] was > 4. Moreover, the IC50 in assay [5] is > 25 µM. Also, the inhibition of growth at 25 µM in assay [3] was determined as 24.7%.

On to `[O-][n+]1onc2ccc(/C=C/c3ccc4nonc4c3)cc21`, for which the figures for the inhibition in assay [1] and in assay [4] were 80% and 13%, respectively. Moreover, the Ratio in assay [2] was > 4. The result in assay [3] was Active.

`O=C1C(=Cc2ccc([N+](=O)[O-])s2)C(=O)N(CCc2ccccc2)S(=O)(=O)N1CCc1ccccc1`: the inhibition in assay [1] was found to be 82%; in assay [4], 68%. Besides, the Ratio in assay [2] is > 4. In addition, in assay [3], the outcome was Active.

For `O=C(N/N=C/C=C/c1ccc([N+](=O)[O-])o1)Nc1ccc2ccccc2c1`, the inhibition in assay [1] came to 100%; in assay [4], 47%. Also, in assay [2], the Ratio is > 4. Besides, the outcome in assay [3] was Active.

With `O=c1cc(-c2ccccc2)oc2ccccc12` [FLAVONE], the inhibition in assay [1] turned out to be 83%; in assay [4] it was 52%. Besides, in assay [2], the Ratio is > 4. The IC50 in assay [5] is > 25 µM. Further, the inhibition of growth at 25 µM in assay [3] came out at 19.1%.

On to `NC(=S)N/N=C/c1ccc([N+](=O)[O-])o1`, for which the inhibition is 85% in assay [1] and 57% in assay [4]. Moreover, the Ratio in assay [2] was > 4. Also, the result in assay [3] was Active.

In the case of `O=C(N/N=C/c1ccc([N+](=O)[O-])o1)Nc1ccc2ccccc2c1`, the inhibition in assay [1] worked out at 100%; in assay [4], 32%. In assay [2], the Ratio is > 4. Further, in assay [3], the result was Active.

With `CCCCCCN1C(=O)C(=Cc2ccc([N+](=O)[O-])cc2)C(=O)N(CCCCCC)S1(=O)=O`, the inhibition in assay [1] was determined as 98%; in assay [4], 26%. Moreover, in assay [2], the Ratio was > 4. The result in assay [3] was Active.

With `O=C1C(=Cc2ccc([N+](=O)[O-])s2)C(=O)N(Cc2ccccc2)S(=O)(=O)N1Cc1ccccc1`, the inhibition in assay [1] was 77%; in assay [4] it was 84%. Besides, the Ratio in assay [2] is > 4. In assay [3], the result was Active.

For `O=[N+]([O-])c1ccc(/C=C/C=N/NC(=S)Nc2ccccc2)o1`, the inhibition in assay [1] was 100%; in assay [4], 75%. Further, in assay [2], the Ratio is > 4. Also, the outcome in assay [3] was Active.

For the molecule `COc1ccc(CCNC(=O)N/N=C/c2ccc([N+](=O)[O-])o2)cc1OC`, the inhibition in assay [1] was 100%; in assay [4], 76%. The Ratio in assay [2] was > 4. The outcome in assay [3] was Active.

On to `[O-][n+]1onc2ccc(/C=N/N=C/c3cc(Br)ccc3O)cc21`, for which the inhibition stood at 100% in assay [1] and 0% in assay [4]. The Ratio in assay [2] was > 4. In assay [3], the outcome was Active.

For `Cc1c(CNc2ccc3ccccc3c2)no[n+]1[O-]`, the results for the inhibition in assay [1] and in assay [4] were 92% and 0%, respectively. In addition, in assay [2], the Ratio was > 4. Further, the outcome in assay [3] was Active.

Turning to `[O-][n+]1onc2ccc(/C=C/c3cccs3)cc21`, the inhibition amounted to 73% in assay [1] and 27% in assay [4]. The Ratio in assay [2] was > 4. Besides, the outcome in assay [3] was Active.

In assay [1], `O=C(Cn1ccnc1[N+](=O)[O-])NCc1ccccc1` [BENZNIDAZOLE] came in with an inhibition of 18%. Further, the Ratio in assay [2] is > 4. In addition, in assay [5], the IC50 is 7.4 µM. For the same molecule, the outcome in assay [3] was Active.

Consider `O=S(=O)(c1ccccc1)c1no[n+]([O-])c1S(=O)(=O)c1ccccc1`, for which the results for the inhibition in assay [1] and in assay [4] were 93% and 35%, respectively. The Ratio in assay [2] was > 4. In addition, the result in assay [3] was Active.

As for `[O-][n+]1onc2ccc(/C=C/Sc3ccc(F)cc3)cc21`, the inhibition in assay [1] stood at 88%; in assay [4], 47%. For the same molecule, in assay [2], the Ratio was > 4. For the same molecule, the result in assay [3] was Active.

For the molecule `O=C1C(=Cc2ccc([N+](=O)[O-])cc2)C(=O)N(CCc2ccccc2)S(=O)(=O)N1CCc1ccccc1`, the values for the inhibition in assay [1] and in assay [4] were 85% and 58%, respectively. Moreover, in assay [2], the Ratio was > 4. In addition, the result in assay [3] was Active.

For the molecule `NC(=O)N/N=C/c1ccc(OCc2ccc3no[n+]([O-])c3c2)cc1`, the figures for the inhibition in assay [1] and in assay [4] were 82% and 36%, respectively. Moreover, the Ratio in assay [2] is > 4. Further, the outcome in assay [3] was Active.

With `CCOC(=O)c1nc(-c2cc(C(C)(C)C)c(O)c(C(C)(C)C)c2)ns1`, the values for the inhibition in assay [1] and in assay [4] were 87% and 65%, respectively. Moreover, the Ratio in assay [2] was > 4. In addition, the outcome in assay [3] was Active.

For the molecule `Nc1ccc(-c2ccccc2)cc1[N+](=O)[O-]`, the figures for the inhibition in assay [1] and in assay [4] were 93% and 47%, respectively. In assay [2], the Ratio is > 4.

Take `O=C(N/N=C/c1ccc([N+](=O)[O-])o1)Nc1cccc2ccccc12`: the inhibition in assay [1] stood at 82%; in assay [4], 20%. The Ratio in assay [2] was > 4. Besides, the result in assay [3] was Active.

`O=[N+]([O-])c1ccc(/C=N/NC(=S)Nc2ccccc2)s1`: the inhibition in assay [1] worked out at 100%; in assay [4], 25%. In addition, the Ratio in assay [2] was > 4. Also, in assay [3], the result was Active.

In the case of `C/C(=C\c1ccc(Br)cc1)[N+](=O)[O-]`, the inhibition in assay [1] amounted to 95%; in assay [4], 0%. Besides, the Ratio in assay [2] is > 4. For the same molecule, the result in assay [3] was Active.

In assay [1], `[O-][n+]1onc(-c2ccccc2)c1CNc1ccc(Br)cc1` displayed an inhibition of 48%. In assay [2], the Ratio is > 4. In addition, the outcome in assay [3] was Active.

The molecule `C=CCNC(=S)N/N=C/C=C/c1ccc([N+](=O)[O-])s1` came in with an inhibition in assay [1] of 26%. Besides, the Ratio in assay [2] was > 4. The result in assay [3] was Active.

In assay [1], `CCCCCCOC(=O)N/N=C/c1no[n+]([O-])c1C` had an inhibition of 17%. In assay [2], the Ratio was > 4. In addition, in assay [3], the outcome was Active.

Regarding `C=CCNC(=S)N/N=C\c1ccccc1OCc1ccc2no[n+]([O-])c2c1`, the values for the inhibition in assay [1] and in assay [4] were 75% and 45%, respectively. Besides, in assay [2], the Ratio was > 4. Besides, the result in assay [3] was Active.

For the molecule `[O-][n+]1onc2ccc(C=Cc3ccc(Br)cc3)cc21`, the inhibition in assay [1] came out at 22%. In addition, the Ratio in assay [2] was > 4. Moreover, the result in assay [3] was Active.

Take `Cc1ccc2c(c1)=[N+]([O-])C1(CCCC1)[N+]=2[O-]`: the inhibition in assay [1] was found to be 27%. In addition, the Ratio in assay [2] was > 4. Also, the outcome in assay [3] was Active.

`Cc1nncnc1CC(c1ccc([N+](=O)[O-])cc1)[N+]1([O-])CCOCC1` (stereo not drawn) displayed an inhibition in assay [1] of 38%. Besides, in assay [2], the Ratio is > 4. Also, in assay [3], the result was Active.

For `O=[N+]([O-])c1ccc(/C=N/NC(=S)Nc2ccccc2)o1`, the inhibition in assay [1] came out at 17%. Besides, in assay [2], the Ratio was > 4. In assay [3], the result was Active.

The molecule `CCOC(=O)CN(Cc1ccc(OC)cc1)c1ccc([N+](=O)[O-])cc1[N+](=O)[O-]` returned an inhibition in assay [1] of 10%. Besides, the Ratio in assay [2] is > 4. The result in assay [3] was Active.

For `O=C(/C=C/c1ccc2c(c1)OCO2)c1ccccc1O`, the inhibition in assay [1] was 29%. Moreover, the Ratio in assay [2] was > 4. Besides, in assay [3], the result was Active.

In turn, `O=[N+]([O-])c1ccc(N2CCOCC2)c([N+](=O)[O-])c1` returned an inhibition in assay [1] of 19%. In addition, in assay [2], the Ratio is > 4. In addition, the result in assay [3] was Active.

In assay [1], `CCCN(CCC(C)C1CC=C(C)CC1)Cc1ccc2c(c1)=[N+]([O-])C(C)(C)[N+]=2[O-]` (stereo not drawn) returned an inhibition of 4%. In assay [2], the Ratio was > 4. For the same molecule, the outcome in assay [3] was Active.

For `Cc1nnc[n+]([O-])c1/C=C/c1ccc(N(C)C)cc1`, the inhibition in assay [1] is 8%. Moreover, the Ratio in assay [2] was > 4. Further, the result in assay [3] was Active.
